Data published in ChEMBL document CHEMBL1125259, “Lipophilic glycosyl phosphotriester derivatives of AZT: synthesis, NMR transmembrane transport study, and antiviral activity” (1991).

Experiments:
Format in all cases: functional
[1] = target: Human immunodeficiency virus type 1 reverse transcriptase (Human immunodeficiency virus 1) (UniProt Q72547); test: Compound ability to inhibit the production of HIV reverse transcriptase (RT) in preinfected PBL (peripheral blood lymphocytes) at 10 days at a concentration 1 uM
Procedure, shortened: (§1)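 PBL were infected with HIV-1 for 1 h at 37 °C, washed twice, and resuspended in complete medium with 10% interleukin-2 and anti-human α-interferon (1000 units/mL). Cells were plated at 1×10^6 cells/well with or without compound. At each time point, 50 µL supernatant was taken for RT assay ([³H]dTTP incorporation, cpm).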

[2] = target: Human immunodeficiency virus type 1 reverse transcriptase (Human immunodeficiency virus 1) (UniProt Q72547); test: Compound ability to inhibit the production of HIV reverse transcriptase (RT) in culture supernatant of monocytic U937 on at 14 days at a concentration 1 uM
Procedure, shortened: (§2)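 HIV-1-infected monocytic U937 cultures were kept up to 14 days with compound. Supernatant RT activity was measured as for CEM-C113, as [³H] cpm/50 µL. % inhibition = 100 − 100 × (cpm of treated samples / cpm of control virus).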

[3] = target: Human immunodeficiency virus type 1 reverse transcriptase (Human immunodeficiency virus 1) (UniProt Q72547); test: Compound ability to inhibit the production of HIV reverse transcriptase (RT) in culture supernatant of CEM-CL13 on at 22 days at a concentration 0.2 uM
Procedure, shortened: (§3)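 CEM-C113 cells in RPMI 1640 with 5% heat-inactivated FCS and polybrene (2 µg/mL) were plated at 1×10^5 cells/mL with compound in PBS, in triplicate, and infected with HIV-1 LAV-Bru. From day 7, every 3–4 days, fresh medium with or without drug was added and 50 µL supernatant was taken for RT microassay. The RT microassay used poly(rA)-oligo(dT) and (methyl-³H)dTTP for 1 h at 37 °C, with TCA precipitation, read as cpm/50 µL.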

CCRF-CEM [4] = test: Concentration that reduced by 50% the HIV induced CPE (cytopathic effect) on day 11.; conditions: Homo sapiens, 264 h, read-out: ED50 (the source's name)
Procedure, shortened: (§4)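 CEM-C113 cells (1×10^5 cells/mL) were infected with HIV-1 LAV-Bru or mock-infected, with compound dilutions in triplicate, for at least 7 days. Medium with or without drug was renewed every 3–4 days for longer runs. MTT absorbance was read at 540 nm. CD50 = 50% reduction of mock-infected absorbance; ED50 = dose giving 50% protection from CPE. Values are averages of at least two experiments.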

CCRF-CEM [5] = test: Concentration required to reduce the viability of uninfected cells (CEM-CL13) by 50% on day 19.; conditions: Homo sapiens, 456 h, read-out: CD50 (the source's name); procedure, shortened: as §4
[6] = target: Human immunodeficiency virus type 1 reverse transcriptase (Human immunodeficiency virus 1) (UniProt Q72547); test: Compound ability to inhibit the production of HIV reverse transcriptase (RT) in culture supernatant of CEM-CL13 on at 15 days at a concentration 0.2 uM; procedure, shortened: as §3
CCRF-CEM [7] = test: Concentration required to reduce the viability of uninfected cells (CEM-CL13) by 50% on day 22.; conditions: Homo sapiens, 528 h, read-out: CD50 (the source's name); procedure, shortened: as §4
[8] = target: Human immunodeficiency virus type 1 reverse transcriptase (Human immunodeficiency virus 1) (UniProt Q72547); test: Compounds were evaluated for anti-RT activity by MTT dose and % cell / viability was reported at 7 days of culture
Procedure, shortened: (§5)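 HIV-1 was preincubated with compound at 25 µM for 60 min at 37 °C, pelleted, and added to CEM-C113 cells (1×10^5 cells/mL) for 60 min at 37 °C. Medium was then replaced without compound. At days 7 and 9, viability was read by MTT assay on 100 µL of cell suspension.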

[9] = target: Human immunodeficiency virus type 1 reverse transcriptase (Human immunodeficiency virus 1) (UniProt Q72547); test: Compounds were evaluated for anti-RT activity by MTT dose and % cell / viability was reported at 9 days of culture; procedure, shortened: as §5
[10] = target: Human immunodeficiency virus type 1 reverse transcriptase (Human immunodeficiency virus 1) (UniProt Q72547); test: Compounds were evaluated for anti-RT activity at 9 days of culture
Procedure, shortened: (§6)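 HIV-1 (12 500 CCID50) was preincubated with compound at 25 µM final for 60 min at 37 °C, pelleted by ultracentrifugation and resuspended. RT was measured at once with poly(rA)-oligo(dT) and ³H-dTTP (1 h, 37 °C, cpm). Treated virus was then put on CEM-C113 cells for 60 min and replaced with compound-free medium. Supernatant RT was read at days 7 and 9.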

[11] = target: Human immunodeficiency virus type 1 reverse transcriptase (Human immunodeficiency virus 1) (UniProt Q72547); test: Compounds were evaluated for anti-RT activity by MTT dose and %protection was reported at 13 days of culture
[12] = target: Human immunodeficiency virus type 1 reverse transcriptase (Human immunodeficiency virus 1) (UniProt Q72547); test: Percent inhibition measured as the production of HIV reverse transcriptase (RT) in culture supernatant of monocytic U937 on at 11 days at a concentration 1 uM
Procedure, shortened: (§7)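 U937 cells in RPMI 1640 with 5% heat-inactivated FCS, penicillin, streptomycin and polybrene (2 μg/mL), 37 °C, 5% CO2. Infected with HIV-1 LAV-Bru; compounds diluted in PBS. 50 μL supernatant aliquots were assayed for RT: 1 h, 37 °C, pH 7.8, Mg2+, poly(rA)-oligo(dT), [3H]dTTP, TCA-pyrophosphate stop, filter counting. % inhibition = 100 − 100 × (treated cpm / virus-control cpm).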

[13] = target: Human immunodeficiency virus type 1 reverse transcriptase (Human immunodeficiency virus 1) (UniProt Q72547); test: Compounds were evaluated for anti-RT activity by MTT dose and %protection was reported at 7 days of culture; procedure, shortened: as §5
CCRF-CEM [14] = test: Concentration that reduced by 50% the HIV induced CPE (cytopathic effect) on day 19.; conditions: Homo sapiens, 456 h, read-out: ED50 (the source's name); procedure, shortened: as §4
[15] = target: Human immunodeficiency virus type 1 reverse transcriptase (Human immunodeficiency virus 1) (UniProt Q72547); test: Percent inhibition evaluated for anti-RT activity at 9 days of culture; design: concentration or dose not given beside the values; conditions: concentration not given here; procedure, shortened: as §6
CCRF-CEM [16] = test: Concentration that reduced by 50% the HIV induced CPE (cytopathic effect) on day 22.; conditions: Homo sapiens, 528 h, read-out: ED50 (the source's name); procedure, shortened: as §4
[17] = target: Human immunodeficiency virus type 1 reverse transcriptase (Human immunodeficiency virus 1) (UniProt Q72547); test: Compound ability to inhibit the production of HIV reverse transcriptase (RT) in preinfected PBL (peripheral blood lymphocytes) at 10 days at a concentration 5 uM; procedure, shortened: as §1
[18] = target: Human immunodeficiency virus type 1 reverse transcriptase (Human immunodeficiency virus 1) (UniProt Q72547); test: Compound ability to inhibit the production of HIV reverse transcriptase (RT) in culture supernatant of monocytic U937 on at 11 days at a concentration 1 uM; procedure, shortened: as §2
[19] = target: Human immunodeficiency virus type 1 reverse transcriptase (Human immunodeficiency virus 1) (UniProt Q72547); test: Compound ability to inhibit the production of HIV reverse transcriptase (RT) in culture supernatant of monocytic U937 on at 7 days at a concentration 1 uM; procedure, shortened: as §2
[20] = target: Human immunodeficiency virus type 1 reverse transcriptase (Human immunodeficiency virus 1) (UniProt Q72547); test: Compound ability to inhibit the production of HIV reverse transcriptase (RT) in preinfected PBL (peripheral blood lymphocytes) at 7 days at a concentration 5 uM; procedure, shortened: as §1
CCRF-CEM [21] = test: Concentration required to reduce the viability of uninfected cells (CEM-CL13) by 50% on day 7.; conditions: Homo sapiens, 168 h, read-out: CD50 (the source's name); procedure, shortened: as §4
[22] = target: Human immunodeficiency virus type 1 reverse transcriptase (Human immunodeficiency virus 1) (UniProt Q72547); test: Compound ability to inhibit the production of HIV reverse transcriptase (RT) in preinfected PBL (peripheral blood lymphocytes) at 7 days at a concentration 1 uM; procedure, shortened: as §1
[23] = target: Human immunodeficiency virus type 1 reverse transcriptase (Human immunodeficiency virus 1) (UniProt Q72547); test: Compounds were evaluated for anti-RT activity by MTT dose and % cell / viability was reported at 13 days of culture
[24] = target: Human immunodeficiency virus type 1 reverse transcriptase (Human immunodeficiency virus 1) (UniProt Q72547); test: Percent inhibition measured as the production of HIV reverse transcriptase (RT) in culture supernatant of monocytic U937 on at 14 days at a concentration 1 uM; procedure, shortened: as §7
[25] = target: Human immunodeficiency virus type 1 reverse transcriptase (Human immunodeficiency virus 1) (UniProt Q72547); test: Compound ability to inhibit the production of HIV reverse transcriptase (RT) in preinfected PBL (peripheral blood lymphocytes) at 14 days at a concentration 1 uM; procedure, shortened: as §1
CCRF-CEM [26] = test: Concentration required to reduce the viability of uninfected cells (CEM-CL13) by 50% on day 11.; conditions: Homo sapiens, 264 h, read-out: CD50 (the source's name); procedure, shortened: as §4

SMILES	Activity (c.p.m. 50ul-1) [1]	Activity (c.p.m. 50ul-1) [2]	Activity (c.p.m. 50ul-1) [3]	EC50 (CCRF-CEM [4])	CC50 (CCRF-CEM [5])	Activity (c.p.m. 50ul-1) [6]	CC50 (CCRF-CEM [7])	Cell viability [8]	Cell viability [9]	Activity (c.p.m. 50ul-1) [10]	Protection [11]	inhibition [12]	EC50 (CCRF-CEM [14])	inhibition [15]	EC50 (CCRF-CEM [16])	Activity (c.p.m. 50ul-1) [18]	Activity (c.p.m. 50ul-1) [19]	CC50 (CCRF-CEM [21])	Activity (c.p.m. 50ul-1) [22]	Cell viability [23]	further results
CCCCCCCCCCCCCCCCOP(=O)(OC[C@H]1OC(O)[C@H](O)[C@@H](O)[C@@H]1O)OC[C@H]1OC(n2cc(C)c(=O)[nH]c2=O)C[C@@H]1N=[N+]=[N-] (stereo not given in full)	26300	4000	45000	0.18 µM	3.2 µM	1600	3.2 µM	85%	62%	13000	28%	53%	1.5 µM	58%	0.8 µM	68000	66000	11 µM	3490	39%	Protection [13]: 81%; Activity (c.p.m. 50ul-1) [17]: 36400; Activity (c.p.m. 50ul-1) [20]: 8210; inhibition [24]: 79%; Activity (c.p.m. 50ul-1) [25]: 144000; CC50 (CCRF-CEM [26]): 3 µM
Cc1cn([C@H]2C[C@H](N=[N+]=[N-])[C@@H](COP(=O)(O)OC[C@H]3OC(O)[C@H](O)[C@@H](O)[C@@H]3O)O2)c(=O)[nH]c1=O (stereo not given in full)	771	17000	2200	0.16 µM	38 µM	750	35 µM	50%	34%	28000	0%	0%	0.7 µM	10%	0.9 µM	145000	158000	30 µM	1010	17%	Activity (c.p.m. 50ul-1) [17]: 798; Activity (c.p.m. 50ul-1) [20]: 890; inhibition [24]: 9%; Activity (c.p.m. 50ul-1) [25]: 408; CC50 (CCRF-CEM [26]): 35 µM
Cc1cn([C@H]2C[C@H](N=[N+]=[N-])[C@@H](CO)O2)c(=O)[nH]c1=O [ZIDOVUDINE]	757	37000	6400	0.12 µM	26 µM	1100	22 µM	100%	79%	7500	26%	7%	0.18 µM	76%	0.45 µM	134000	36000	26 µM	972	34%	Protection [13]: 100%; Activity (c.p.m. 50ul-1) [17]: 984; Activity (c.p.m. 50ul-1) [20]: 965; inhibition [24]: 0%; Activity (c.p.m. 50ul-1) [25]: 2020; CC50 (CCRF-CEM [26]): 23 µM
CCCCCCCCCCCCCCCCOP(=O)(OCCO[C@H]1O[C@H](CO)[C@@H](O)[C@H](O)[C@@H]1O)OCC1OC(n2cc(C)c(=O)[nH]c2=O)CC1N=[N+]=[N-] (stereo not given in full)	60200	55000	52000	1 µM	3.4 µM	2400	3.4 µM	41%	25%	44000	0%	0%	1.7 µM	0%	1.3 µM	243000	401000	20 µM	30200	12%	Protection [13]: 21%; inhibition [24]: 0%; CC50 (CCRF-CEM [26]): 28 µM
